Laboratory results taken from ChEMBL document CHEMBL1955865, “Synthesis of novel spirooxindole derivatives by one pot multicomponent reaction and their antimicrobial activity” (2012).
Converted amounts (≈) assume the structure as drawn. The source made the active and inactive calls. No cut-off for these calls is given here.

Legend:
Staphylococcus aureus [1] = assay: Antibacterial activity against methicillin-resistant Staphylococcus aureus at 10 ug/disc after 24 hrs by disc diffusion assay; assay type: functional; details: read-out: IZ
Outline: (§1)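 Streptomycin positive-control discs at 10 μg/disc on Mueller Hinton agar, swabbed with bacteria grown 24 h at 37 °C in MHB and diluted to about 10^4 CFU/ml. Discs stood 30 min at room temperature, then plates were incubated 24 h at 37 °C. Inhibition zones were measured in mm; experiment repeated twice.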

Salmonella typhimurium [2] = assay: Antibacterial activity against Salmonella Typhimurium MTCC 1251 after 24 hrs by two-fold serial dilution method; assay type: functional, Salmonella enterica subsp. enterica serovar Typhimurium; details: Salmonella enterica, MTCC 1251, 24 h
Outline: (§2)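 Bacteria grown in Mueller Hinton broth for 24 h at 37 °C and diluted to about 10^4 CFU/ml. Compound in 2% DMSO was serially diluted two-fold (1000 to 15.62 µg/ml) in medium in 96-well plates and inoculated. Plates were incubated 24 h at 37 °C. 5 µl of broth was spotted onto MHA, and MIC was taken as the lowest concentration with no visible growth on agar.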

Proteus vulgaris [3] = assay: Antibacterial activity against Proteus vulgaris MTCC 1771 after 24 hrs by twofold serial dilution method; assay type: functional; details: MTCC 1771, 24 h; outline: as §2
Salmonella typhimurium [4] = assay: Antibacterial activity against Salmonella Typhimurium MTCC 1251 at 10 ug/disc after 24 hrs by disc diffusion assay; assay type: functional, Salmonella enterica subsp. enterica serovar Typhimurium; details: Salmonella enterica, MTCC 1251, 24 h; read-out: IZ
Outline: (§3)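 Streptomycin positive-control discs (10 µg/disc) on Mueller Hinton agar swabbed with bacterial culture (about 10^4 CFU/ml). Discs stood 30 min at room temperature, then plates were incubated 24 h at 37 °C. Zones of inhibition were recorded in mm, and the experiment was repeated twice.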

Staphylococcus aureus [5] = assay: Antibacterial activity against Staphylococcus aureus MTCC 96 at 10 ug/disc after 24 hrs by disc diffusion assay; assay type: functional; details: MTCC 96, 24 h, read-out: IZ; outline: as §3
Klebsiella aerogenes [6] = assay: Antibacterial activity against Enterobacter aerogenes MTCC 111 after 24 hrs by twofold serial dilution method; assay type: functional; details: MTCC 111, 24 h; outline: as §2
Klebsiella pneumoniae [7] = assay: Antibacterial activity against Klebsiella pneumoniae MTCC 109 at 10 ug/disc after 24 hrs by disc diffusion assay; assay type: functional; details: MTCC 109, 24 h, read-out: IZ; outline: as §3
Staphylococcus aureus [8] = assay: Antibacterial activity against Staphylococcus aureus MTCC 96 after 24 hrs by twofold serial dilution method; assay type: functional; details: MTCC 96, 24 h; outline: as §2
Proteus vulgaris [9] = assay: Antibacterial activity against Proteus vulgaris MTCC 1771 at 10 ug/disc after 24 hrs by disc diffusion assay; assay type: functional; details: MTCC 1771, 24 h, read-out: IZ; outline: as §3
Klebsiella pneumoniae [10] = assay: Antibacterial activity against Klebsiella pneumoniae MTCC 109 after 24 hrs by twofold serial dilution method; assay type: functional; details: MTCC 109, 24 h; outline: as §2
Staphylococcus aureus [11] = assay: Antibacterial activity against methicillin-resistant Staphylococcus aureus after 24 hrs by twofold serial dilution method; assay type: functional
Outline: (§4)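 Broth microdilution in MHB following the standard bacterial reference method. Compound was dissolved in DMSO (2%) and serially diluted two-fold from 1000 to 15.62 µg/ml in 96-well plates, with an inoculum of about 10^4 CFU/ml. Streptomycin and ciprofloxacin were positive controls. After 24 h at 37 °C, 5 µl of broth was subcultured on MHA. MIC was the lowest concentration without visible growth on agar.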

[12] = tested on: Salmonella enterica subsp. enterica serovar Paratyphi B; assay: Antibacterial activity against Salmonella paratyphi B at 10 ug/disc after 24 hrs by disc diffusion assay; assay type: functional; details: read-out: IZ; outline: as §1
Micrococcus luteus [13] = assay: Antibacterial activity against Micrococcus luteus after 24 hrs by twofold serial dilution method; assay type: functional; outline: as §2
[14] = tested on: Salmonella enterica subsp. enterica serovar Paratyphi B; assay: Antibacterial activity against Salmonella paratyphi B after 24 hrs by twofold serial dilution method; assay type: functional; outline: as §4
Klebsiella aerogenes [15] = assay: Antibacterial activity against Enterobacter aerogenes MTCC 111 at 10 ug/disc after 24 hrs by disc diffusion assay; assay type: functional; details: MTCC 111, 24 h, read-out: IZ; outline: as §3
Micrococcus luteus [16] = assay: Antibacterial activity against Micrococcus luteus at 10 ug/disc after 24 hrs by disc diffusion assay; assay type: functional; details: read-out: IZ; outline: as §3
Candida albicans [17] = assay: Antifungal activity against Candida albicans MTCC 227 after 48 to 72 hrs by twofold serial dilution method; assay type: functional
Outline: (§5)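 Broth two-fold serial dilution, 1000 to 15.62 µg/ml, with compound dissolved in 2% DMSO, in 96-well plates. Filamentous fungal spores came from 10-day SDA slants at 28 °C, and yeast from SDB grown 48 h at 28 °C. Incubation was 48-72 h at 28 °C. MIC was the lowest concentration with no visible fungal growth.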

Staphylococcus aureus [18] = assay: Antibacterial activity against Staphylococcus aureus MTCC 96 at 1000 ug/disc after 24 hrs by disc diffusion assay; assay type: functional; details: MTCC 96, 24 h, read-out: IZ
Outline: (§6)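 Disc diffusion on Mueller Hinton agar. Cultures (about 10^4 CFU/ml) were swabbed on and dried 10 min. Discs loaded at 1000 µg/disc were left 30 min at room temperature for diffusion, with a solvent negative control. Plates were incubated 24 h at 37 °C. Inhibition zones were measured in mm, and the experiment was done twice.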

[19] = Antifungal activity against Malassezia pachydermatis after 48 to 72 hrs by twofold serial dilution method; assay type: functional; outline: as §5
Proteus vulgaris [20] = assay: Antibacterial activity against Proteus vulgaris MTCC 1771 at 1000 ug/disc after 24 hrs by disc diffusion assay; assay type: functional; details: MTCC 1771, 24 h, read-out: IZ; outline: as §6
Salmonella typhimurium [21] = assay: Antibacterial activity against Salmonella Typhimurium MTCC 1251 at 1000 ug/disc after 24 hrs by disc diffusion assay; assay type: functional, Salmonella enterica subsp. enterica serovar Typhimurium; details: Salmonella enterica, MTCC 1251, 24 h; read-out: IZ; outline: as §6
[22] = tested on: Salmonella enterica subsp. enterica serovar Paratyphi B; assay: Antibacterial activity against Salmonella paratyphi B at 1000 ug/disc after 24 hrs by disc diffusion assay; assay type: functional; details: read-out: IZ
Outline: (§7)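 Disc diffusion on Mueller Hinton agar. Bacteria were grown 24 h at 37 °C in MHB and diluted to about 10^4 CFU/ml, swabbed onto plates and dried 10 min. Discs were loaded at 1000 μg/disc and held 30 min at room temperature for diffusion. Solvent served as negative control. After 24 h at 37 °C, inhibition zones were read in mm; run twice.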

Candida albicans [23] = assay: Antifungal activity against Candida albicans MTCC 227 at 1000 ug/disc after 48 hrs by disc diffusion assay; assay type: functional; details: MTCC 227, 48 h, read-out: IZ
Outline: (§8)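 Fungal disc diffusion with inoculum from SDA spores (filamentous) or SDB culture (yeast). Test cultures were swabbed on agar, and discs at 1000 µg/disc were left 30 min at room temperature, with a solvent negative control. Plates were incubated 48 h at 27 °C. Zone of inhibition was measured in mm, and the experiment was repeated twice.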

Botrytis cinerea [24] = assay: Antifungal activity against Botrytis cinerea at 1000 ug/disc after 48 hrs by disc diffusion assay; assay type: functional; details: read-out: IZ; outline: as §8
Botrytis cinerea [25] = assay: Antifungal activity against Botrytis cinerea after 48 to 72 hrs by twofold serial dilution method; assay type: functional; outline: as §5
Staphylococcus aureus [26] = assay: Antibacterial activity against methicillin-resistant Staphylococcus aureus at 1000 ug/disc after 24 hrs by disc diffusion assay; assay type: functional; details: read-out: IZ; outline: as §7
Klebsiella aerogenes [27] = assay: Antibacterial activity against Enterobacter aerogenes MTCC 111 at 1000 ug/disc after 24 hrs by disc diffusion assay; assay type: functional; details: MTCC 111, 24 h, read-out: IZ; outline: as §6
[28] = Antifungal activity against Malassezia pachydermatis at 1000 ug/disc after 48 hrs by disc diffusion assay; assay type: functional; outline: as §8
Klebsiella pneumoniae [29] = assay: Antibacterial activity against Klebsiella pneumoniae MTCC 109 at 1000 ug/disc after 24 hrs by disc diffusion assay; assay type: functional; details: MTCC 109, 24 h, read-out: IZ; outline: as §6
Micrococcus luteus [30] = assay: Antibacterial activity against Micrococcus luteus at 1000 ug/disc after 24 hrs by disc diffusion assay; assay type: functional; details: read-out: IZ; outline: as §6

Row | SMILES | MIC (Salmonella typhimurium [2]) [µg/mL] | MIC (Proteus vulgaris [3]) [µg/mL] | MIC (Klebsiella aerogenes [6]) [µg/mL] | MIC (Staphylococcus aureus [8]) [µg/mL] | MIC (Klebsiella pneumoniae [10]) [µg/mL] | MIC (Staphylococcus aureus [11]) [µg/mL] | MIC (Micrococcus luteus [13]) [µg/mL] | MIC [14] | MIC (Candida albicans [17]) [µg/mL] | zone of inhibition at 1000 µg/disc (Staphylococcus aureus [18]) [mm] | MIC [19] [µg/mL] | zone of inhibition at 1000 µg/disc (Proteus vulgaris [20]) [mm] | zone of inhibition at 1000 µg/disc (Salmonella typhimurium [21]) [mm] | zone of inhibition at 1000 µg/disc [22] [mm] | zone of inhibition at 1000 µg/disc (Candida albicans [23]) [mm] | zone of inhibition at 1000 µg/disc (Botrytis cinerea [24]) [mm] | MIC (Botrytis cinerea [25]) [µg/mL] | zone of inhibition at 1000 µg/disc (Staphylococcus aureus [26]) [mm] | zone of inhibition at 1000 µg/disc (Klebsiella aerogenes [27]) [mm] | inhibition zone (IZ) [28] [mm] | other results
1 | CN[C@@H]1[C@H](O[C@H]2[C@H](O[C@H]3[C@H](O)[C@@H](O)[C@H](N=C(N)N)[C@@H](O)[C@@H]3N=C(N)N)O[C@@H](C)[C@]2(O)C=O)O[C@@H](CO)[C@H](O)[C@H]1O [STREPTOMYCIN] | 30 (≈ 51.6 µM) | 6.25 (≈ 10.7 µM) | 25 (≈ 43 µM) | 6.25 (≈ 10.7 µM) | 6.25 (≈ 10.7 µM) | > 100 | 6.25 (≈ 10.7 µM) | inactive |  |  |  |  |  |  |  |  |  |  |  |  | zone of inhibition at 10 µg/disc (Staphylococcus aureus [1]): 20 mm; zone of inhibition at 10 µg/disc (Salmonella typhimurium [4]): 23 mm; zone of inhibition at 10 µg/disc (Staphylococcus aureus [5]): 16 mm; zone of inhibition at 10 µg/disc (Klebsiella pneumoniae [7]): 20 mm; zone of inhibition at 10 µg/disc (Proteus vulgaris [9]): 22 mm; zone of inhibition at 10 µg/disc [12]: 17 mm; zone of inhibition at 10 µg/disc (Klebsiella aerogenes [15]): 22 mm; zone of inhibition at 10 µg/disc (Micrococcus luteus [16]): 23 mm
2 | Cc1ccc2c(c1)C1(C(=O)N2C)C2=C(CN1C)C(=O)c1ccccc1C2=O (centres undefined) | 15.6 (≈ 43.6 µM) | 125 (≈ 349 µM) | 62.5 (≈ 174 µM) | 15.6 (≈ 43.6 µM) | 250 (≈ 698 µM) | 125 (≈ 349 µM) | 125 (≈ 349 µM) | 500 µg/mL (≈ 1400 µM) | 250 (≈ 698 µM) | 22 | 500 (≈ 1400 µM) | 16 | 22 | 8 | 12 | 11 | 250 (≈ 698 µM) | 14 | 17 | 10 | zone of inhibition at 1000 µg/disc (Klebsiella pneumoniae [29]): 13 mm; zone of inhibition at 1000 µg/disc (Micrococcus luteus [30]): 15 mm
3 | Cc1ccc2c(c1)C1(C(=O)N2)C2=C(CN1C)C(=O)c1ccccc1C2=O (centres undefined) | 250 (≈ 726 µM) | 250 (≈ 726 µM) | 125 (≈ 363 µM) | 31.2 (≈ 90.7 µM) | 62.5 (≈ 181 µM) | 125 (≈ 363 µM) | 62.5 (≈ 181 µM) | 125 µg/mL (≈ 363 µM) | 250 (≈ 726 µM) | 15 | 125 (≈ 363 µM) | 9 | 12 | 11 | 8 | 9 | 250 (≈ 726 µM) | 12 | 13 | 12 | zone of inhibition at 1000 µg/disc (Klebsiella pneumoniae [29]): 13 mm; zone of inhibition at 1000 µg/disc (Micrococcus luteus [30]): 13 mm
4 | CCCCN1C(=O)C2(C3=C(CN2C)C(=O)c2ccccc2C3=O)c2ccccc21 (centres undefined) | 125 (≈ 323 µM) | 500 (≈ 1290 µM) | 500 (≈ 1290 µM) | 62.5 (≈ 162 µM) | 250 (≈ 647 µM) | 500 (≈ 1290 µM) | 250 (≈ 647 µM) | 500 µg/mL (≈ 1290 µM) | 500 (≈ 1290 µM) | 17 | 250 (≈ 647 µM) | 10 | 15 | 9 | 10 | 9 | 500 (≈ 1290 µM) | 8 | 10 | 11 | zone of inhibition at 1000 µg/disc (Klebsiella pneumoniae [29]): 13 mm; zone of inhibition at 1000 µg/disc (Micrococcus luteus [30]): 13 mm
5 | CCN1C(=O)C2(C3=C(CN2C)C(=O)c2ccccc2C3=O)c2ccccc21 (centres undefined) | 31.2 (≈ 87.2 µM) | 62.5 (≈ 174 µM) | 250 (≈ 698 µM) | 15.6 (≈ 43.6 µM) | 250 (≈ 698 µM) | 250 (≈ 698 µM) | 31.2 (≈ 87.2 µM) | 500 µg/mL (≈ 1400 µM) | 500 (≈ 1400 µM) | 22 | 250 (≈ 698 µM) | 15 | 19 | 10 | 10 | 8 | 500 (≈ 1400 µM) | 13 | 12 | 11 | zone of inhibition at 1000 µg/disc (Klebsiella pneumoniae [29]): 12 mm; zone of inhibition at 1000 µg/disc (Micrococcus luteus [30]): 18 mm
